High-throughput results (PubChem)
iPSC survival up = enhancers of single-cell hiPSC survival, primary screen, ATPlite luminescence; 360,000 compounds, 0.044% hits; survival enhancement, % at 20 µM; 100% = ROCK inhibitor wells, 0% = DMSO; in the data active = survival enhancement above about 18%;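 also: cells exposed to compounds for 16 hours before the ATP read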
NR1D1 modulator = modulators of Rev-erb alpha DNA binding, primary screen, biochemical, FITC-DNA, fluorescence polarization, uHTS; Rev-erbα–FITC-DNA binding, 90 min; activity, % at 10 µM; 370,000 compounds, 0.79% hits; AID 1259318, 2017;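 active = activity above about 14%, limit read from the data; passing the limit was not always enough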
Target sequence (P20393 whole entry, looked up): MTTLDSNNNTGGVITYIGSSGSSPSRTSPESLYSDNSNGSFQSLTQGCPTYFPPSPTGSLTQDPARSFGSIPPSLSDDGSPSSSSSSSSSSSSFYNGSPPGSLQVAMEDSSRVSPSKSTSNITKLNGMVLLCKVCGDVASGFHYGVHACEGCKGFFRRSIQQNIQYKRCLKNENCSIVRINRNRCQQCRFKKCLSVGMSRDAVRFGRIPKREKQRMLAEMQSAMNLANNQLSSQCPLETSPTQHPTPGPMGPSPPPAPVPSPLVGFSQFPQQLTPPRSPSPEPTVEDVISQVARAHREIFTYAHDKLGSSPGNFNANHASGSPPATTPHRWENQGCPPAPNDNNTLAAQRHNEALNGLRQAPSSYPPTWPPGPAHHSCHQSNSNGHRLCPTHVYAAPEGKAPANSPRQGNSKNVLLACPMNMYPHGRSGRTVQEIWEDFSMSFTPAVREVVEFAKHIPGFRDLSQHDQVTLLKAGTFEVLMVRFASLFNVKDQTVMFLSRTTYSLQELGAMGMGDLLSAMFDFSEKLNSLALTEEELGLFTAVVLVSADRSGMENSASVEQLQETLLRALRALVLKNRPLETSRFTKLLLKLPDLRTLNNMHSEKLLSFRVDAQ
PG9 Ab binder = binders of HIV-1 gp120 antibody PG9, primary screen, biochemical, TR-FRET; HIV-1 gp120 / PG9 antibody interaction; TR-FRET gp120-PG9 antibody binding; inhibition, % at 6.7 µM; 360,000 compounds, 0.43% hits; AID 624416, 2012; in the data active = inhibition above about 8.5%
H9c2 TAG inh = inhibitors of triacylglycerol accumulation, primary screen, cell-based, uHTS, fluorescence, H9c2; inhibition, % at 12.5 µM; 230,000 compounds, 0.66% hits; H9c2 cells, Nile Red lipid (TAG) fluorescence; cells loaded with 200 µM oleic acid;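 active = pattern-corrected inhibition of lipid staining of at least 50% with the nuclear-stain viability signal not falling by more than 50%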
beta cell repl = inducers of MIN6 beta-cell proliferation, primary screen, ATP luminescence, uHTS. 330,000 compounds, 0.29% hits. MIN6 cells proliferation, ATPlite luminescence, 48 h; cells starved in 0.2% serum; 100% = growth in 10% serum. proliferation, % at 10 µM;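 active = compounds whose signal lies at least 3.5 SD above the mean of all wells on their plate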
T cruzi inh = inhibitors of intracellular T. cruzi growth, primary screen, luminescence, NIH3T3 host cells | T. cruzi beta-gal in NIH3T3, 90 h | 300,000 compounds, 1.4% hits | inhibition, % (concentration not given with the values);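 active = mean inhibition across valid replicates above about 55%, limit read from the data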;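 also: signal also drops with host cell toxicity which is not excluded here; higher percent means less beta-gal luminescence so fewer parasites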
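Test system: β-gal T. cruzi (Tulahuen C4) inside NIH/3T3 cells / Quantity: 5,000 cells/well / Measured by: luminescence from GalScreen with 0.05% NP40, read after 60 min / Medium: DMEM plus 2% FBS / Measure: parasite load inhibition, % / Reagent: Tulahuen C4 trypomastigotes, 5000/well / Schedule: co-culture of at least 90 h after 3 h attachment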
PG9 bind confirm = binders of anti-gp120 antibody PG9, confirmation, biochemical, TR-FRET. 1,500 compounds, 90% hits. inhibition, % at 6.7 µM. AID 651571, 2012. shares compounds with PG9 Ab binder. TR-FRET PG9 antibody binding; in the data active = inhibition above about 9%
PGV04 Ab binding = binders of control antibody PGV04, counter-screen for PG9 antibody binder project, biochemical, TR-FRET, distinct HIV envelope site. shares compounds with PG9 Ab binder. TR-FRET PGV04 antibody-gp120 binding. inhibition, % at 6.7 µM. 1,500 compounds, 95% hits. AID 651604, 2012; in the data active = inhibition above about 9.5%
PG9 bind DR = small-molecule binders of antibody PG9, dose response, biochemical, TR-FRET, HIV-1 gp120 antibody. shares compounds with PG9 Ab binder. TR-FRET PG9 antibody-gp120 binding inhibition. IC50, µM. 95 tested, under 10 active. AID 651848, 2012; in the data active = IC50 below about 10 µM
PGV04 DR counter = binders of control antibody PGV04, dose response, counter-screen for PG9 antibody binder project, biochemical, TR-FRET, distinct HIV envelope site | shares compounds with PG9 Ab binder | TR-FRET binding to control antibody PGV04 | IC50, µM | 95 compounds, 20% hits
PG126 binding DR = binders of control antibody PG126, dose response, counter-screen for PG9 antibody binder project, biochemical, TR-FRET, distinct HIV envelope site | shares compounds with PG9 Ab binder | TR-FRET binding to antibody PG126, counterscreen | IC50, µM | 95 compounds, 20% hits
Rev-erbA confirm = modulators of Rev-erb alpha DNA binding, confirmation, biochemical, FITC-DNA, fluorescence polarization, single point | shares compounds with NR1D1 modulator | 90 min | activation, % at 25 µM | 3,000 compounds, 61% hits;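 active = activation at or above a set limit, or at least 3 SD above the negative control mean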
RORg DNA counter = modulation of RORgamma DNA binding, dose response, counter-screen for Rev-erb alpha modulator project, biochemical, fluorescence polarization, FITC-DNA; shares compounds with NR1D1 modulator; IC50, µM; 910 compounds, 8% hits; purified RORgamma protein-FITC-DNA binding;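 active = Compounds whose fitted half-maximal concentration for disrupting protein-DNA binding is below 10 micromolar; the record names Rev-erb in its text, so the target is in doubt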
Of the large screens only hits and unclear results are named; the others gave an inactive call (follow-up assays come after a bar, where shown). An excerpt weighted towards active compounds, which were near 2.9% of everything screened. Rule as the data show it, unless noted: active = IC50 below about 9 µM; inactive = the rest.

COc1ccc(C(=O)Nc2nnc(Cc3ccccc3)s2)c(OC)c1	NR1D1 modulator 71, PG9 Ab binder 68 (no result: H9c2 TAG inh) | PG9 bind confirm 39 | PGV04 Ab binding 32 | PG9 bind DR inactive | PGV04 DR counter inactive | PG126 binding DR inactive | Rev-erbA confirm 53 | RORg DNA counter inactive
CCc1nc(OCc2ccccc2)c2sc3nc4c(cc3c2n1)COC(C)(C)C4	none (no result: H9c2 TAG inh)
CCCCCCn1c(SCC(=O)Nc2cc(C)on2)nc2ccccc2c1=O	NR1D1 modulator 41, PG9 Ab binder 31 (no result: H9c2 TAG inh) | PG9 bind confirm 23 | PGV04 Ab binding 32 | Rev-erbA confirm 18
COC(=O)c1c(NC(=O)CN2C(=O)NC3(CCc4ccccc4C3)C2=O)sc2c1CCCCC2 (stereo unspecified)	NR1D1 modulator 30, PG9 Ab binder 15 | PG9 bind confirm 22 | PGV04 Ab binding 34 | Rev-erbA confirm 26
CC(C)(C)C1C/C(=C/c2ccccn2)C(=O)/C(=C/c2ccccn2)C1 (stereo unspecified)	none (no result: NR1D1 modulator, PG9 Ab binder)
CSc1ccc(OC2CCCCC2NS(=O)(=O)c2ccccc2)cc1 (stereo unspecified)	none
CCOC(=O)c1c(NC(=O)COC(=O)CCOc2ccccc2C)sc(C(=O)NC)c1C	NR1D1 modulator 72, PG9 Ab binder 31 | PG9 bind confirm 48 | PGV04 Ab binding 57 | Rev-erbA confirm 46 | RORg DNA counter inactive
CCCc1c(C(=O)Nc2ccc(OC)cc2)cnn1-c1ccccc1	none
COc1ccc(CCn2c(S)nc3ccccc3c2=O)cc1	NR1D1 modulator 37, PG9 Ab binder 24 (no result: H9c2 TAG inh) | PG9 bind confirm 42 | PGV04 Ab binding 50 | Rev-erbA confirm inactive
COc1ccc(C(=O)Nc2nnc(Cc3cccs3)s2)cc1OC	NR1D1 modulator 46, PG9 Ab binder 33 | PG9 bind confirm 45 | PGV04 Ab binding 75 | Rev-erbA confirm 47 | RORg DNA counter inactive
CCOc1cc(C(=O)NCc2ccc(-c3nc4ccccc4o3)cc2)cc(OCC)c1OCC	none (no result: H9c2 TAG inh)
Cc1ccccc1-n1c(SCC(=O)Nc2ccccc2Cl)nc2n[nH]c(C)c2c1=N	none (no result: H9c2 TAG inh)
CC(C)C(=O)Nc1cccc(C(=O)OCC(=O)c2ccc(Cl)cc2Cl)c1	NR1D1 modulator 19, PG9 Ab binder 53 | PG9 bind confirm 40 | PGV04 Ab binding 58 | Rev-erbA confirm inactive
CCOC(=O)c1cc(C#N)c(NCc2ccccc2)nc1C	none (no result: H9c2 TAG inh)
CCCCCn1c(N)c(-c2nc3ccccc3o2)c2c([N+](=O)[O-])nn(C)c(=O)c21	none (no result: H9c2 TAG inh, beta cell repl)
CCCC(=O)Nc1sc(C)c(-c2ccc(OC)cc2)c1C#N	NR1D1 modulator 24, PG9 Ab binder 9.1 (no result: H9c2 TAG inh) | PG9 bind confirm 19 | PGV04 Ab binding 23 | Rev-erbA confirm 28
CCc1nc(Nc2cc(OC)ccc2OC)c2oc3ccccc3c2n1	NR1D1 modulator 22, PG9 Ab binder 13 (no result: H9c2 TAG inh) | PG9 bind confirm 20 | PGV04 Ab binding 25 | Rev-erbA confirm inactive
Cc1cccc(OCC(=O)Nc2cc(S(=O)(=O)N3CCOCC3)ccc2N2CCCC2)c1C	none
Cc1noc2ncnc(SCc3ccc(C(F)(F)F)cc3)c12	none
O=[N+]([O-])c1ccc(SCCc2ccccn2)cc1	none
COc1ccc(-c2c(C)nn3c(NC4CCCC4)cc(C)nc23)cc1OC	none (no result: H9c2 TAG inh)
COc1ccc(-n2nc(C(=O)NCC(=O)NCc3ccc(F)cc3)c3ccccc3c2=O)cc1OC	NR1D1 modulator 54, PG9 Ab binder 28 (no result: H9c2 TAG inh) | PG9 bind confirm 34 | PGV04 Ab binding 49 | Rev-erbA confirm 39 | RORg DNA counter inactive
COc1ccc2nc(C)cc(SCC(=O)N3CCCCC3)c2c1	none
Cc1ccc(-n2nc3c(N4CCC(C(=O)N5CCCCCC5)CC4)nnc(C)c3c2C)cc1	none (no result: NR1D1 modulator, PG9 Ab binder, H9c2 TAG inh)
O=C(CSc1ccc2c(c1)OCCO2)NCCc1ccc(Cl)cc1Cl	none (no result: H9c2 TAG inh)
O=S(=O)(c1ccc(Cl)nc1)N1CCC(Cc2ccccc2)CC1	none (no result: T cruzi inh)
CC1Cc2ccccc2N1C(=O)CSc1nncn1C (stereo unspecified)	none (no result: H9c2 TAG inh)
COc1ccc(NC(=O)c2cc(-c3cc(Cl)ccc3OC)n[nH]2)cc1OC	none (no result: beta cell repl, T cruzi inh)
Cc1cc(NC(=O)CSc2nc3ccccc3c(=O)n2Cc2ccc(F)cc2)no1	NR1D1 modulator 52, PG9 Ab binder 42 | PG9 bind confirm 62 | PGV04 Ab binding 65 | Rev-erbA confirm 26
CC(=O)c1cccc(NC(=O)c2cc(-c3cccs3)on2)c1	NR1D1 modulator 33, PG9 Ab binder 24 (no result: H9c2 TAG inh) | PG9 bind confirm 29 | PGV04 Ab binding 47 | Rev-erbA confirm inactive
